Results as given in ChEMBL document CHEMBL1125831, “Synthesis and quantitative structure-activity relationship analysis of 2-(aryl or heteroaryl)quinolin-4-amines, a new class of anti-HIV-1 agents” (J Med Chem, 1991).
pEC50: −log10 of the molar value.

Assays:
[1] = In vitro toxicity on uninfected Phytohemagglutininin stimulated human PBM cell; format: cell-based
Method in brief: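 Human PBM cells stimulated with phytohemagglutinin and left uninfected. Cell toxicity reported as minimum toxic concentration (MTC).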

[2] = test system: Human immunodeficiency virus 1; experiment: In vitro antiviral activity in Phytohemagglutininin stimulated human PBM cells infected with HIV-1 (strain LAV-1); format: functional, organism-based; settings: Human immunodeficiency virus 1, PBMC
Method in brief: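 […] human PBM cells stimulated with phytohemagglutinin, then infected with HIV-1 strain LAV-1. Antiviral activity reported as median effective concentration (EC50).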

Structure (SMILES) | MTC [1] [µM] | pEC50 [2]
Cc1ccc(-c2cc(NCCN(C)C)c3ccccc3n2)cc1 | 10 | 5.35
CCN(CCN(C)C)c1cc(-c2cccs2)nc2ccccc12 | 100 | 4.49
Nc1cc(-c2ccccn2)nc2ccccc12 | 100 | 5.07
CC(C)(C)Nc1cc(-c2ccccc2)nc2ccccc12 |  | 4.00
c1cncc(-c2cc(N3CCCC3)c3ccccc3n2)c1 | 100 | 4.47
CN(C)CCNc1cc(-c2cccs2)nc2ccccc12 | 10 | 6.24
Nc1cc(-c2cccs2)nc2ccccc12 | 10 | 4.46
CC1CCCCN1c1cc(-c2ccccn2)nc2ccccc12 (stereo not given) | 100 | 5.37
CN(C)CCNc1cc(-c2ccc(F)cc2)nc2ccccc12 | 100 | 4.88
c1ccc(-c2cc(N3CCSCC3)c3ccccc3n2)nc1 |  | 5.55
CN(C)CCNc1cc(-c2ccncc2)nc2ccccc12 | 100 | 4.43
CN(C)CCNc1cc(-c2cccnc2)nc2ccccc12 | > 100 | 5.82
CCN(CCN(C)C)c1cc(-c2ccncc2)nc2ccccc12 | 100 | 4.00
CC1CCCN(c2cc(-c3ccccc3)nc3ccccc23)C1 (stereo not given) | 100 | 4.78
CC(C)Nc1cc(-c2ccccc2)nc2ccccc12 | > 100 | 4.00
Nc1cc(-c2cccnc2)nc2ccccc12 | 85.7 | 6.00
CN(C)CCNc1cc(-c2ccc(Cl)cc2)nc2ccccc12 |  | 4.00
c1ccc(-c2cc(N3CCOCC3)c3ccccc3n2)nc1 |  | 4.73
CC1CCCN(c2cc(-c3ccccn3)nc3ccccc23)C1 (stereo not given) | 100 | 5.31

Structure (SMILES) | MTC [1] [µM] | pEC50 [2]
CN(C)CCNc1cc(-c2ccc(Br)cc2)nc2ccccc12 | 100 | 4.35
COc1ccc(-c2cc(NCCN(C)C)c3ccccc3n2)cc1 | 10 | 4.98
CC1CCN(c2cc(-c3ccccn3)nc3ccccc23)CC1 | 100 | 5.39
CN1CCN(c2cc(-c3ccco3)nc3ccccc23)CC1 |  | 4.80
CN(C)CCNc1cc(-c2ccco2)nc2ccccc12 | > 1 | 6.04
CN1CCN(c2cc(-c3ccncc3)nc3ccccc23)CC1 |  | 4.17
CC(C)CNc1cc(-c2ccccc2)nc2ccccc12 | 100 | 4.30
CC1CCCCN1c1cc(-c2ccccc2)nc2ccccc12 (stereo not given) | 100 | 4.58
CCN(CCN(C)C)c1cc(-c2ccccn2)nc2ccccc12 |  | 4.88
CN(C)CCNc1cc(-c2ccccc2)nc2ccccc12 | 100 | 5.00
CN1CCN(c2cc(-c3ccccc3)nc3ccccc23)CC1 | 100 | 4.88
CN1CCN(c2cc(-c3cccs3)nc3ccccc23)CC1 |  | 5.04
CN(C)CCNc1cc(-c2ccccn2)nc2ccccc12 | 100 | 5.87
CCN(CCN(C)C)c1cc(-c2ccccc2)nc2ccccc12 |  | 4.46
CN1CCN(c2cc(-c3ccccn3)nc3ccccc23)CC1 |  | 5.26
c1cncc(-c2cc(N3CCCCC3)c3ccccc3n2)c1 | 100 | 4.70
Nc1cc(-c2ccccc2)nc2ccccc12 |  | 4.59
CN1CCN(c2cc(-c3cccnc3)nc3ccccc23)CC1 | > 100 | 6.00
CCN(CCN(C)C)c1cc(-c2cccnc2)nc2ccccc12 | 100 | 4.62
